Reference: ChEMBL document CHEMBL3085764, “Azole-carbodithioate hybrids as vaginal anti-Candida contraceptive agents: design, synthesis and docking studies” (Eur J Med Chem, 2013)
Converted amounts (≈) assume the structure as drawn.

Experiments:
Sporothrix schenckii = experiment: Antifungal activity against Sporothrix schenckii after 48 hrs by broth microdilution technique; format: functional, organism-based
Procedure, shortened: (§1)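 MIC by broth microdilution following NCCLS guidelines, in RPMI 1640 buffered with MOPS. Starting inoculum 1-5 × 10^3 CFU/mL. Plates incubated at 35 °C. MIC and IC50 read spectrophotometrically at 492 nm after 48 h.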

Trichomonas vaginalis = experiment: Trichomonacidal activity against Trichomonas vaginalis after 48 hrs by trypan blue exclusion assay; format: functional; settings: read-out: MEC
Procedure, shortened: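 T. vaginalis in log phase, grown in TYM with 10% FCS, vitamin mixture and penicillin/streptomycin at 37 °C. DMSO stocks ([…]) serially diluted in TYM down to 0.1 µg/mL; DMSO/TYM vehicle controls. 5 × 10^4 trophozoites added and incubated anaerobically at 37 °C. Viability checked by trypan blue from 3 to 48 h. MIC = lowest concentration killing all cells by 48 h. Three repeats.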

[1] = Spermicidal activity in human semen assessed as sperm immobilization at 0.1 % w/v up to 30 seconds by phase contrast microscopy; format: functional
[2] = Spermicidal activity in human semen assessed as sperm immobilization at 1.0 % w/v up to 30 seconds by phase contrast microscopy; format: functional
Candida albicans [3] = experiment: Antifungal activity against Candida albicans clinical isolate after 48 hrs by broth microdilution technique; format: functional, organism-based; procedure, shortened: as §1
Candida albicans [4] = experiment: Antifungal activity against Candida albicans ATCC 10231 after 48 hrs by broth microdilution technique; format: functional, organism-based; settings: ATCC 10231, 48 h; procedure, shortened: as §1
Candida albicans [5] = experiment: Antifungal activity against Candida albicans clinical isolate CDRI after 48 hrs by broth microdilution technique; format: functional, organism-based; procedure, shortened: as §1
Candida albicans [6] = experiment: Antifungal activity against Candida albicans MTCC 183 after 48 hrs by broth microdilution technique; format: functional, organism-based; settings: MTCC 183, 48 h; procedure, shortened: as §1
Candida parapsilosis = experiment: Antifungal activity against Candida parapsilosis ATCC 22019 after 48 hrs by broth microdilution technique; format: functional, organism-based; settings: Lodderomyces parapsilosis, ATCC 22019, 48 h; procedure, shortened: as §1
Candida albicans [7] = experiment: Antifungal activity against Candida albicans after 48 hrs by broth microdilution technique; format: functional, organism-based; procedure, shortened: as §1
Klebsiella pneumoniae = experiment: Antibacterial activity against Klebsiella pneumoniae after 48 hrs by broth microdilution technique; format: functional
Procedure, shortened: (§2)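 Broth microdilution following NCCLS guidelines in Mueller Hinton broth. Inoculum held at 1-5 × 10^3 cfu/mL. Plates incubated at 35 °C in a moist, dark chamber for 48 h. MIC and IC50 read spectrophotometrically at 492 nm.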

Staphylococcus aureus = experiment: Antibacterial activity against Staphylococcus aureus ATCC 25923 after 48 hrs by broth microdilution technique; format: functional; settings: ATCC 25923, 48 h; procedure, shortened: as §2
Pseudomonas aeruginosa = experiment: Antibacterial activity against Pseudomonas aeruginosa ATCC BAA-427 after 48 hrs by broth microdilution technique; format: functional; settings: ATCC BAA-427, 48 h; procedure, shortened: as §2
Escherichia coli = experiment: Antibacterial activity against Escherichia coli ATCC 9637 after 48 hrs by broth microdilution technique; format: functional; settings: ATCC 9637, 48 h; procedure, shortened: as §2
Cryptococcus neoformans = experiment: Antifungal activity against Cryptococcus neoformans after 48 hrs by broth microdilution technique; format: functional, organism-based; procedure, shortened: as §1
Aspergillus fumigatus = experiment: Antifungal activity against Aspergillus fumigatus after 48 hrs by broth microdilution technique; format: functional, organism-based; procedure, shortened: as §1
[8] = tested on: Trichophyton mentagrophytes; experiment: Antifungal activity against Trichophyton mentagrophytes after 48 hrs by broth microdilution technique; format: functional, organism-based; procedure, shortened: as §1

SMILES	IC50 (Sporothrix schenckii) [µg/mL]	minimal effective concentration (Trichomonas vaginalis) [µg/mL]	Activity [1] [%]	Activity [2] [%]	IC50 (Candida albicans [3]) [µg/mL]	IC50 (Candida albicans [4]) [µg/mL]	IC50 (Candida albicans [5]) [µg/mL]	IC50 (Candida albicans [6]) [µg/mL]	IC50 (Candida parapsilosis) [µg/mL]	IC50 (Candida albicans [7]) [µg/mL]	MIC (Klebsiella pneumoniae) [µg/mL]	MIC (Staphylococcus aureus) [µg/mL]	MIC (Pseudomonas aeruginosa) [µg/mL]	MIC (Escherichia coli) [µg/mL]	IC50 (Cryptococcus neoformans) [µg/mL]	IC50 (Aspergillus fumigatus) [µg/mL]	IC50 [8] [µg/mL]
CSC(=S)n1ccnc1	> 50	> 200	0	100	> 50	> 50	> 50	> 50	> 50	5.75 (≈ 36.3 µM)	≥ 50	≥ 50	≥ 50	≥ 50	> 50	> 50	> 50
N#CCCCSC(=S)n1ccnc1	> 50	> 200	92	100	10.8 (≈ 51 µM)	> 50	43.5 (≈ 206 µM)	> 50	5.27 (≈ 24.9 µM)	> 50	≥ 50	≥ 50	≥ 50	≥ 50	> 50	> 50	–
C=CCSC(=S)n1ccnc1	4.96 (≈ 26.9 µM)	> 200	0	100	1.8 (≈ 9.77 µM)	7.26 (≈ 39.4 µM)	3.94 (≈ 21.4 µM)	6.79 (≈ 36.8 µM)	2.09 (≈ 11.3 µM)	> 50	≥ 50	≥ 50	≥ 50	≥ 50	5.75 (≈ 31.2 µM)	> 50	4.43 (≈ 24 µM)
CCCCCCCCSC(=S)n1ccnc1	–	> 200	80	100	1.06 (≈ 4.13 µM)	7.68 (≈ 29.9 µM)	31.4 (≈ 122 µM)	4.61 (≈ 18 µM)	> 50	5.72 (≈ 22.3 µM)	≥ 50	≥ 50	≥ 50	≥ 50	> 50	6.21 (≈ 24.2 µM)	1.48 (≈ 5.77 µM)
CCCCCCCCCCCCCCCCSC(=S)n1ccnc1	> 50	> 200	0	100	> 50	> 50	> 50	> 50	> 50	> 50	≥ 50	≥ 50	≥ 50	≥ 50	> 50	> 50	18.4 (≈ 50 µM)
O=C1c2ccccc2C(=O)N1CCSC(=S)n1ccnc1	4.17 (≈ 13.1 µM)	> 200	0	100	16 (≈ 50.5 µM)	19.5 (≈ 61.5 µM)	30.9 (≈ 97.5 µM)	11.1 (≈ 34.9 µM)	> 50	5.45 (≈ 17.2 µM)	≥ 50	≥ 50	≥ 50	≥ 50	28.6 (≈ 90.1 µM)	> 50	6.15 (≈ 19.4 µM)
CSC(=S)n1ccnc1C	4.41 (≈ 25.6 µM)	> 200	0	100	25.9 (≈ 151 µM)	36.8 (≈ 214 µM)	> 50	37.3 (≈ 216 µM)	> 50	7.24 (≈ 42 µM)	≥ 50	≥ 50	≥ 50	≥ 50	9.1 (≈ 52.8 µM)	> 50	11.7 (≈ 67.8 µM)
Cc1nccn1C(=S)SCCCC#N	> 50	> 200	0	95	> 50	> 50	47.7 (≈ 212 µM)	41 (≈ 182 µM)	> 50	36 (≈ 160 µM)	≥ 50	≥ 50	≥ 50	≥ 50	> 50	> 50	24.9 (≈ 111 µM)
C=CCSC(=S)n1ccnc1C	1.5 (≈ 7.56 µM)	> 200	0	100	2.1 (≈ 10.6 µM)	4.53 (≈ 22.8 µM)	7.26 (≈ 36.6 µM)	3.61 (≈ 18.2 µM)	10.2 (≈ 51.2 µM)	2.21 (≈ 11.1 µM)	≥ 50	≥ 50	≥ 50	≥ 50	3.35 (≈ 16.9 µM)	18.1 (≈ 91.3 µM)	> 50
CCCCCCCCSC(=S)n1ccnc1C	4.47 (≈ 16.5 µM)	> 200	100	100	> 50	> 50	19 (≈ 70.4 µM)	> 50	> 50	7.21 (≈ 26.7 µM)	≥ 50	≥ 50	≥ 50	≥ 50	> 50	> 50	> 50
CCCCCCCCCCCCCCCCSC(=S)n1ccnc1C	> 50	> 200	0	95	> 50	> 50	> 50	> 50	> 50	> 50	≥ 50	≥ 50	≥ 50	≥ 50	> 50	> 50	7.07 (≈ 18.5 µM)
C=CCSC(=S)n1cncn1	5.78 (≈ 31.2 µM)	> 200	0	100	> 50	> 50	45.5 (≈ 246 µM)	> 50	> 50	2.53 (≈ 13.7 µM)	≥ 50	≥ 50	≥ 50	≥ 50	> 50	> 50	> 50
N#CCCCSC(=S)n1cnc2ccccc21	–	> 200	0	100	> 50	> 50	3.86 (≈ 14.8 µM)	> 50	> 50	> 50	≥ 50	≥ 50	≥ 50	≥ 50	> 50	> 50	–
C=CCSC(=S)n1cnc2ccccc21	–	> 200	0	100	> 50	> 50	39.3 (≈ 168 µM)	40.1 (≈ 171 µM)	> 50	> 50	≥ 50	≥ 50	≥ 50	≥ 50	> 50	> 50	> 50
CCCCSC(=S)n1cnc2ccccc21	> 50	> 200	0	100	> 50	> 50	37.4 (≈ 149 µM)	21.8 (≈ 87.1 µM)	> 50	6.39 (≈ 25.5 µM)	≥ 50	≥ 50	≥ 50	≥ 50	> 50	> 50	1.4 (≈ 5.59 µM)
CCCCCCCCSC(=S)n1cnc2ccccc21	> 50	> 200	0	95	> 50	> 50	> 50	> 50	> 50	> 50	≥ 50	≥ 50	≥ 50	≥ 50	> 50	> 50	> 50
Cn1nnc2ccccc21	1.58 (≈ 11.9 µM)	> 200	0	0	> 50	> 50	> 50	> 50	> 50	> 50	≥ 50	≥ 50	≥ 50	≥ 50	> 50	> 50	> 50
OC(Cn1cncn1)(Cn1cncn1)c1ccc(F)cc1F [FLUCONAZOLE]	0.08 (≈ 0.261 µM)	–	–	–	–	–	–	0.21 (≈ 0.686 µM)	0.46 (≈ 1.5 µM)	–	–	–	–	–	–	0.38 (≈ 1.24 µM)	0.06 (≈ 0.196 µM)
Cc1ncc([N+](=O)[O-])n1CCO [METRONIDAZOLE]	–	2	0	0	–	–	–	–	–	–	–	–	–	–	–	–	–
